Our source for the Activity, Ratio IC50 and inhibition values is ChEMBL document CHEMBL4304789, “Design, Synthesis, and Biological Evaluation of 2,4-Imidazolinedione Derivatives as HDAC6 Isoform-Selective Inhibitors” (ACS Med Chem Lett, 2019).

The test system of one assay is HL-60. Nature of the assay: Induction of apoptosis in human in human HL60 cells assessed as increase in caspase 3 activation at 0.25 to 0.75 uM using […] as substrate preincubated for 24 to 48 hrs followed by substrate addition and measured after 1.5 hrs by fluorescence based assay. The format is functional, cell-based. The method, boiled down:
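HL-60 cells exposed to 0.25, 0.45 and 0.75 μM for 24 and 48 h, with untreated cells as control; activated caspase 3 measured. Mean ± SD of at least three independent experiments; significance versus untreated control set at p < 0.05.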

For assay [1], the species on record is Homo sapiens. Kind of assay: Selectivity ratio of IC50 for HDAC1 (unknown origin) to IC50 for HDAC6 (unknown origin). The method, boiled down:
(§1)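 Each isoform's IC50 comes from a dose–effect curve in an HDAC isoform inhibition panel, with replicates n ≥ 2. The ratio is that isoform's IC50 divided by the HDAC6 IC50.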

The species named for assay [2] is Homo sapiens. Nature of the assay: Selectivity ratio of IC50 for HDAC2 (unknown origin) to IC50 for HDAC6 (unknown origin). The method, boiled down: as §1
The species named for assay [3] is Homo sapiens. Nature of the assay: Selectivity ratio of IC50 for HDAC3 (unknown origin) to IC50 for HDAC6 (unknown origin). The method, boiled down:
as §1

Assay [4] is filed under the species Homo sapiens. Kind of assay: Selectivity ratio of IC50 for HDAC4 (unknown origin) to IC50 for HDAC6 (unknown origin). The method, boiled down:
as §1

Assay [5] is filed under the species Homo sapiens. Kind of assay: Selectivity ratio of IC50 for HDAC7 (unknown origin) to IC50 for HDAC6 (unknown origin). The method, boiled down:
as §1

Assay [6] is filed under the species Homo sapiens. Nature of the assay: Selectivity ratio of IC50 for HDAC8 (unknown origin) to IC50 for HDAC6 (unknown origin). The method, boiled down: as §1
The species named for assay [7] is Homo sapiens. Nature of the assay: Selectivity ratio of IC50 for HDAC9 (unknown origin) to IC50 for HDAC6 (unknown origin). The method, boiled down: as §1
The species entered for assay [8] is Homo sapiens. Kind of assay: Selectivity ratio of IC50 for HDAC11 (unknown origin) to IC50 for HDAC6 (unknown origin). The method, boiled down:
as §1

The target in assay [9] is Histone deacetylase (Homo sapiens) (UniProt Q13547+O15379+Q9UBN7+Q92769+Q9UQL6+Q8WUI4+Q9BY41+Q96DB2+P56524+Q9UKV0+Q969S8). The note with it: at 0.08 to 1.6 µM.

Calls of active or inactive are those of the source. The calls are words filed in the database; no cut-off is given here.

For the compound `Cc1ccc(CN2C(=O)N(c3ccc(Cl)cc3)C(=O)C2CCC(=O)Nc2ccc(C(=O)NO)cc2)cc1` (stereo not given), the outcome with HL-60 was Active. Besides, the Ratio IC50 was 218 in the assay listed under Homo sapiens [1]; 63 in the assay filed under Homo sapiens [2]; 53 in the assay filed under Homo sapiens [3]; over 20000 in the assay listed under Homo sapiens [4]; over 20000 in the assay filed under Homo sapiens [5]; over 20000 in the assay listed under Homo sapiens [6]. Moreover, the Ratio IC50 in the assay listed under Homo sapiens [7] and in the assay listed under Homo sapiens [8] was over 20000 throughout. In addition, the inhibition result in [9] was “Active”.
